# Activity calls are given as the source filed them. The rule behind the calls is not given here.
# Assays:
# Mus musculus [1] = assay: Anesthetic activity in iv dosed drug naive Kunming mouse assessed as loss of righting reflex; type: functional
# How it was run: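 Male KM mice (20-30 g), at least 20 drug-naïve animals per drug, given a tail-vein bolus over ~10 s. Anaesthesia scored as loss of righting reflex. ED50 found by the up-and-down method and analysed by Dixon–Mood to give the median effective dose with 95% CI.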
# [2] = Stability in water at 10 mg/ml incubated for 4 hrs by HPLC analysis; type: physicochemical; settings: buffer
# How it was run: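 Aqueous solutions (10 mg/ml) held at 30 °C for 4 h before the plasma hydrolysis studies, n=3.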
# [3] = Drug metabolism in Kunming mouse plasma assessed as propofol release at 100 ug/ml incubated up to 120 mins by HPLC analysis relative to control; type: ADME, cell-free; settings: 2 h
# [4] = Toxicity in iv dosed drug naive Kunming mouse assessed as mouse survival dosed at 2 times anesthetic ED50; type: organism-based; settings: in vivo
# How it was run: (§1)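 Ten drug-naïve male KM mice (20-30 g) per drug received 2×ED50 by tail-vein injection. Onset is timed from end of injection to appearance of LORR. Duration is timed from LORR appearance to its recovery. Survival is recorded over the 10 mice.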
# [5] = Therapeutic index, ratio of LD50 for toxicity in iv dosed drug naive Kunming mouse to ED50 for anesthetic activity in iv dosed drug naive Kunming mouse assessed as loss of righting reflex; type: organism-based; settings: in vivo, read-out: Ratio LD50/ED50
# How it was run: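 TI = LD50/ED50. Both values come from tail-vein bolus (~10 s) dosing of male KM mice (20-30 g, at least 20 drug-naïve per drug) by the up-and-down method. The ED50 end point is loss of righting reflex.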
# Mus musculus [6] = assay: Anesthetic activity in iv dosed drug naive Kunming mouse assessed as time from end of injection to appearance of loss of righting reflex dosed at 2 times anesthetic ED50; type: functional; how it was run: as §1
# [7] = Toxicity in iv dosed drug naive Kunming mouse; type: organism-based; settings: in vivo
# How it was run: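 Male KM mice (20-30 g), at least 20 drug-naïve animals per drug, given a tail-vein bolus over ~10 s. LD50 found by the up-and-down method.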
# [8] = Drug metabolism in iv dosed drug naive Kunming mouse assessed dose of propofol released from prodrugs dosed at 2 times anesthetic ED50; type: ADME, organism-based; settings: in vivo
# How it was run: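 Propofol delivered at 2×ED50 is calculated as (MW propofol/MW prodrug)×(2×ED50) mg/kg from the tail-vein ED50 in KM mice.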
# [9] = Stability in Kunming mouse plasma assessed as drug decomposition at 100 ug/ml incubated up to 120 mins by HPLC analysis; type: ADME, cell-free; settings: 2 h
# How it was run: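 Mouse blood was heparinised at sampling and centrifuged at 3500×g for 5 min at 4 °C to obtain plasma. A 10 mg/ml aqueous stock was diluted 1:100 into plasma, giving a final 100 μg/ml, and shaken at 37 °C for 2 h. The read-out was the percentage of propofol released, given as mean ± SD. Water stability (30 °C, 4 h, n=3) was checked beforehand.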
# [10] = Stability in Kunming mouse plasma assessed as drug decomposition at 100 ug/ml incubated for 2 hrs by HPLC analysis; type: ADME, cell-free
# [11] = Solubility in water measured per 100 ml; type: physicochemical; settings: buffer
# [12] = Solubility in water; type: physicochemical
SMILES,ED50 (Mus musculus [1]),Stability [2],Drug metabolism [3],survival [4],selectivity ratio [5],Time (Mus musculus [6]),LD50 [7],Drug metabolism [8],Stability [9],Stability [10],solubility [11],solubility [12]
CC(C)c1cccc(C(C)C)c1OC(=O)OCCC(=O)[O-].[Na+],inactive,Stable,,,,,,,,,,
CC(C)c1cccc(C(C)C)c1OC(=O)COC(=O)CCC(=O)[O-].[Na+],73.1 mg/kg,,Metabolite_Detected,80%,2.8,25.5 s,205 mg/kg,75.7 mg/kg,,,,
CC(C)c1cccc(C(C)C)c1OC(=O)COC(=O)C1COCCN1.Cl (stereo not given),30.4 mg/kg,,,60%,2.3,6.7 s,69.6 mg/kg,28.1 mg/kg,,,,
CC(C)c1cccc(C(C)C)c1OC(=O)CN1CCOCC1,36.6 mg/kg,,,30%,2.1,12 s,75 mg/kg,42.7 mg/kg,,,,
CC(C)c1cccc(C(C)C)c1OC(=O)COC(=O)[C@H](C)N.Cl,20.5 mg/kg,,,50%,2.5,18.2 s,51.9 mg/kg,21.2 mg/kg,,,,
CC(C)c1cccc(C(C)C)c1OC(=O)OC(C(=O)[O-])C(=O)[O-].[Na+].[Na+],inactive,Stable,,,,,,,Stable,,,
CC(C)c1cccc(C(C)C)c1OC(=O)COC(=O)CC(=O)[O-].[Na+],75.9 mg/kg,,,100%,3.2,72.2 s,244 mg/kg,76 mg/kg,,,,
CC(C)c1cccc(C(C)C)c1OC(=O)CSCC(=O)[O-].[Na+],190 mg/kg,,,0%,1.2,20.2 s,222 mg/kg,203.6 mg/kg,,Stable,,
CC(C)c1cccc(C(C)C)c1OC(=O)COC(C(=O)[O-])C(=O)[O-].[Na+].[Na+],inactive,,,,,,,,,Stable,,
CC(C)c1cccc(C(C)C)c1OC(=O)COC(=O)C1CCCCN1.Cl (stereo not given),20.8 mg/kg,,,20%,2.6,10.6 s,54.4 mg/kg,19.3 mg/kg,,,,
CNCC(=O)OCC(=O)Oc1c(C(C)C)cccc1C(C)C.Cl,29.6 mg/kg,,,60%,2,8 s,60.8 mg/kg,30.7 mg/kg,,,,
CC(C)c1cccc(C(C)C)c1OC(=O)COC(=O)CN1CCN(C)CC1.Cl,40.3 mg/kg,,,70%,2.3,2.4 s,91.6 mg/kg,34.8 mg/kg,,,,
CC(C)c1cccc(C(C)C)c1OC(=O)OC(CC(=O)[O-])C(=O)[O-].[Na+].[Na+] (stereo not given),inactive,Stable,,,,,,,Stable,,,
CC(C)c1cccc(C(C)C)c1O [PROPOFOL],,,,100%,4.5,1 s,52.2 mg/kg,23.4 mg/kg,,,1.53 ×10⁻² g,
CC(C)c1cccc(C(C)C)c1OC(=O)COC(=O)CN1CCOCC1.Cl,28.1 mg/kg,,Metabolite_Detected,100%,4.7,3.1 s,132 mg/kg,25.1 mg/kg,,,76.33 g,
CC(C)c1cccc(C(C)C)c1OC(=O)CNCC(=O)O.Cl,,,,,,,,,,,,< 10 mg/mL
CC(C)c1cccc(C(C)C)c1OC(=O)COC(=O)CN.Cl,34.3 mg/kg,,,10%,2.6,9.1 s,89.2 mg/kg,37.1 mg/kg,,,,
CC(C)c1cccc(C(C)C)c1OC(=O)OCC(=O)[O-].[Na+],inactive,Stable,,,,,,,,,,
CC(C)c1cccc(C(C)C)c1OC(=O)COC(=O)CN1CCCC1.Cl,25.2 mg/kg,,,100%,3.6,4 s,92.1 mg/kg,23.4 mg/kg,,,83.96 g,
CC(C)c1cccc(C(C)C)c1OCOP(=O)([O-])[O-].[Na+].[Na+] [FOSPROPOFOL DISODIUM],105 mg/kg,,,100%,2.8,46.4 s,288 mg/kg,112.7 mg/kg,,,,
CC(C)c1cccc(C(C)C)c1OC(=O)COC(=O)CN(C)C.Cl,40.2 mg/kg,,,40%,2.3,4.6 s,93.8 mg/kg,40.1 mg/kg,,,,
CC(C)c1cccc(C(C)C)c1OC(=O)COC(=O)CN1CCCCC1.Cl,22.3 mg/kg,,,100%,4.1,3 s,91.4 mg/kg,22 mg/kg,,,85.86 g,
CC(C)c1cccc(C(C)C)c1OC(=O)COCC(=O)[O-].[Na+],65.7 mg/kg,,,100%,,82.3 s,,74 mg/kg,,,,< 20 mg/mL

# Source: ChEMBL document CHEMBL4627404, “Design, Synthesis, and Activity Study of Water-Soluble, Rapid-Release Propofol Prodrugs” (J Med Chem, 2020)
